# High-throughput results: PubChem BioAssay, Johns Hopkins Ion Channel Center
# Most compounds without a hit are left out; they make up all but 3.5% or so of the library.
# MrgX1 antagonist = human MrgX1 receptor antagonism, primary screen. MRGX1-HEK293 calcium flux, Fluo-4, BAM8-22 antagonism; active compounds read low. Q96LB2. AID 588676. B-score at 10 µM. 1.3% of 310,000 active;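 active means calcium-response B-score plate-corrected more than 3 library SD below zero, starting fluorescence within 5 deviations, no agonist response on first addition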;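 further: peak minus trough fluorescence over baseline after final BAM8-22 challenge near maximal dose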
# Target sequence (Q96LB2 whole entry, looked up): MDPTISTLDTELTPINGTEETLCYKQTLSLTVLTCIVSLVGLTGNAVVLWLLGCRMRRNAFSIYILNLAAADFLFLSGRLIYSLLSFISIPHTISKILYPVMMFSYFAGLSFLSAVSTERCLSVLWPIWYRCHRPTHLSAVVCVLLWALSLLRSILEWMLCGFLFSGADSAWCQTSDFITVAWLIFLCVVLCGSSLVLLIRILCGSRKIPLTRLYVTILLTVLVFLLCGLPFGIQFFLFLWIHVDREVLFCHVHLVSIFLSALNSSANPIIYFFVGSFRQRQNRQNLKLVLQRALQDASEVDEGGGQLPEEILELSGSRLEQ
# RGS4 pot = RGS4 potentiation or activation. HEK293 M3R/inducible RGS4, carbachol calcium flux Fluo4; active compounds read low. B-score at 10 µM. 0.92% of 310,000 active. AID 463111;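 active means B-score of the integrated calcium signal more than 4 SD below the library mean, with starting fluorescence not abnormally high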;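 further: negative B-score means reduced calcium response which marks RGS4 activation or potentiation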
#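 Material: Inducible-RGS4 HEK293 cells carrying M3 receptor; also added: carbachol at ECmax as muscarinic agonist stimulus; incubation: compound preincubation 20 min at room temperature before agonist; signal: Fluo4-AM (2 µM) calcium-flux fluorescence, kinetic read; measure: integrated calcium ratio converted to B score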
# MrgX1 agonist = human MrgX1 receptor agonism, primary screen; Q96LB2; MrgX1-HEK293 cells, Fluo-4 calcium fluorescence, agonist mode; active compounds read high; B-score at 10 µM; 0.44% of 310,000 active;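 active means calcium response B-score plate-corrected fluorescence ratio at least 3 library SD, with starting fluorescence B-score inside 5 SD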
#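 Test system: Stable human MrgX1 HEK293 cell line | Schedule: Overnight plating before 1 h dye loading | Read-out basis: Baseline-normalised fluorescence change ratio, B-scored | Detection: Kinetic calcium dye fluorescence, Fluo-4 NW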
# RGS4 inh = human RGS4 inhibition; HEK293 M3R/RGS4 inducible, Fluo-4 calcium flux; active compounds read high; triggered by carbachol at its EC20; B-score at 10 µM; 0.45% of 310,000 active; P49798; AID 463165;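 active means B-score, a plate-corrected calcium signal, over three deviations above library mean, with baseline fluorescence within five deviations of library mean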;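 further: RGS4 expression induced by doxycycline in cells with stable M3 receptor; B-score is computed from the integrated fluorescence ratio over baseline after carbachol; higher B-score means a larger calcium signal and so more RGS4 inhibition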
# Target sequence (P49798 whole entry, looked up): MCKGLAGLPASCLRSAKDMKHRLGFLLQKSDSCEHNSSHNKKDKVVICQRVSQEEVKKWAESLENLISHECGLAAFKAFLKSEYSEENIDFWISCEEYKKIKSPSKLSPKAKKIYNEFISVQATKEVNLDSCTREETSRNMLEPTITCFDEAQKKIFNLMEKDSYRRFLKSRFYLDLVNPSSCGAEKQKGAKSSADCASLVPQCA
# MrgX1 PAM = allosterically activates human MrgX1 receptor signaling | MrgX1-HEK293, Fluo-4 calcium flux, FDSS; active compounds read high | 0.63% of 310,000 active | B-score at 10 µM;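 active means plate-corrected calcium response at least 3 library SD above typical, normal starting fluorescence, not activating the receptor alone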;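 further: compound read alongside a low EC10 to EC30 dose of BAM8-22 agonist; peak minus trough fluorescence over baseline measured at the second addition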
# * = called active by the depositor; i = inactive; x = no result given.
SMILES,MrgX1 antagonist,RGS4 pot,MrgX1 agonist,RGS4 inh,MrgX1 PAM
O=C(CCC(=O)OCC(=O)c1cccc([N+](=O)[O-])c1)Nc1cccc(Cl)c1Cl,i,i,i,i,i
Cc1cc(NC(=O)c2ccc(Cl)cc2)ccc1NC(=O)c1ccccc1Cl,i,i,i,i,i
CN1CC=C2C(C#N)=C(N)C(C#N)(C#N)C(Cc3ccccc3)C2C1 (centres undefined),i,i,36*,i,i
Cc1coc2cc3oc(=O)c(CCC(=O)NC4CC4)c(C)c3cc12,i,i,i,i,9.4*
Cc1nnc(NC(=O)c2cc(-c3ccncc3)nc3c(C)cccc23)s1,i,i,i,i,i
CCCCc1c(C(=O)O)cc(OC)cc1C(=O)O,i,i,i,i,i
COC(=O)c1ccc2c(c1)C(C)(C)C(/C=C/c1ccc(OC)c(OC)c1OC)=[N+]2C,-6.5*,i,i,i,i
N=C1S/C(=C\c2ccco2)C(=O)N1c1ccc2c(c1)OCO2,i,i,i,i,i
CCCCCCCN1N=C(C)C(C(=O)c2ccccc2)C1=O (centres undefined),i,i,i,i,i
O=C1c2cccc3c(N4CCCCC4)ccc(c23)C(=O)N1CCO,i,i,i,i,i
CCOC(=O)C1=C(Nc2ccccc2)CC(C)(O)C(C(=O)OCC)C1c1ccc(Cl)cc1 (centres undefined),i,x,i,x,i
CCN=C1SC(C(=O)Nc2cccc(C)c2)CC(=O)N1CC (centres undefined),i,-7.4*,i,i,i
COc1nc(Oc2ccc(C(=O)O)cc2)nc(Oc2ccc(C(=O)O)cc2)n1,i,i,i,i,i
O=C(OC(C(=O)Nc1cc(Cl)cc(Cl)c1)c1ccccc1)C1=COCCO1 (centres undefined),-5.3*,i,i,i,i
COc1cc(OC)cc(-c2nnc(SCC(=O)N(C(C)C)C(C)C)o2)c1,i,i,i,i,i
O=S(=O)(c1ccccc1)N1CCN(C(=S)Nc2ccccc2Cl)CC1,i,i,i,i,i
C=CC[n+]1c(-c2ccc(OCC)cc2)csc1NNC(=O)Nc1ccccc1,-6.2*,i,i,i,i
COc1cc(OC)c(C=O)c(OC(=O)N2CCOCC2)c1,i,i,i,i,i
Cn1[nH]c(CSc2ccc(Cl)cc2)cc1=O,i,i,i,i,i
CCOC(=O)c1ccc(NS(=O)(=O)c2ccc3c(c2)NC(=O)CCS3)cc1,i,i,i,i,i
CSC(=O)NC(=O)NC(=O)c1ccc([N+](=O)[O-])cc1,i,i,i,i,i
CC1OC(O[C@H]2CC[C@]3(C)C4C=C[C@]56OC[C@@]7(CC[C@@H](C)[C@H](C)C75)[C@H](O)C[C@@]6(C)[C@]4(C)CC[C@H]3C2(C)C)C(OC2OC(CO)C(O)C(O)C2OC2OCC(O)C(O)C2O)C(O)C1O (some centres undefined),x,-7.5*,x,i,x
OCC[C@H]1C[C@@H](O)[C@H](O)[C@@]2(CCCCO2)O1,i,i,i,i,i
COc1ccc(CN(C)Cc2cc(=O)oc3cc(C)c(C(C)C)cc23)cc1OC,i,-7.1*,i,i,i
O=C(NNC(=O)C1CCCCC1)c1cnccn1,i,i,i,i,i
SMILES,MrgX1 antagonist,RGS4 pot,MrgX1 agonist,RGS4 inh,MrgX1 PAM
CC(C)(C)C(=O)O/N=C(\N)c1c(Cl)cccc1Cl,i,-9.1*,i,i,i
O=C(/C=C/c1ccco1)Nc1ccc2c(c1)OCO2,i,i,i,i,i
N=C1/C(=C/c2ccc(OCc3ccccc3)cc2)C(=O)N=C2SC(CC(=O)N3CCOCC3)=NN12,i,i,i,i,9.7*
COC(=O)c1ccc(Oc2c(Cl)cccc2[N+](=O)[O-])cc1,i,i,i,i,8.6*
Cc1cccc(C(=O)Oc2ccc(/C=N/NC(=O)c3cc(O)cc(O)c3)cc2)c1,i,-10*,i,i,i
Cc1ncc(CO)c(/C=N/NC(=S)Nc2ccc(Cl)c(Cl)c2)c1O,-9.6*,i,i,i,i
CCCn1c(O)c(N=NC(=O)CNC(=O)c2ccncc2)c2ccccc21,i,i,i,i,i
COc1ccc(C)cc1S(=O)(=O)NC(C)c1cnn(-c2ccccn2)c1C (centres undefined),i,i,i,i,i
CC(C)(C)c1cc(/C=N/NC(=O)C[n+]2ccccc2)cc(C(C)(C)C)c1O,i,-7*,i,i,i
CC(C)c1ccc(C2C3CSCC=C3C(C#N)=C(N)C2(C#N)C#N)cc1 (centres undefined),i,-8.7*,i,i,i
CCC1=NN(C(=O)c2ccc([N+](=O)[O-])cc2)C(O)(c2ccccc2)C1 (centres undefined),i,i,i,i,14*
O=C(/C=C/c1cc(Br)ccc1O)c1ccco1,i,i,39*,i,i
CC(C)CC(=O)NC(=S)Nc1nc(-c2cccc3ccccc23)cs1,i,-7.1*,i,i,i
COc1ccc2cc(-c3[nH]ncc3CN3CCCCO3)ccc2c1,i,i,35*,i,i
COc1ccc([N+](=O)[O-])cc1NC(=O)CSc1nc(C)c(C)c(C)n1,-4.5*,i,i,i,i
NC(=O)C1CCN(CC(=O)N2N=CCC2c2ccccc2)CC1 (centres undefined),-5.8*,i,i,i,i
CCN(CC)CCn1c(=S)[nH]c2cc(C(=O)N3CC=C(c4ccccc4)CC3)ccc2c1=O,i,i,i,i,8.5*
CCc1ccc(S(=O)(=O)Nc2ccc(O)c3c(=O)cc(-c4ccccc4Cl)oc23)cc1,i,i,i,i,i
CN1C(=O)C2C(c3ccc(N(C)C)cc3)NN(Cc3ccccc3)C2C1=O (centres undefined),i,i,i,i,i
CC1=Nc2ccccc2/C1=C/c1sc(=N)n(-c2nccs2)c1O,i,i,46*,i,i
COc1ccc(-c2cc3ncnc(Cl)c3s2)cc1,i,i,i,i,i
CS(=O)(=O)NNC(=O)Cn1nnc(-c2ccc(OCc3ccccc3Cl)cc2)n1,i,i,i,i,9.6*
C/C(=C\C(=O)Nc1nccs1)c1ccccc1,i,i,i,i,i
O=C(O)c1ccc(N=Nc2c(O)[nH]c3ccccc23)cc1,i,i,i,i,i
O=C(CNC(=O)c1ccccc1F)NCc1cccnc1,i,i,i,i,i
